Experimental data reported in ChEMBL document CHEMBL1127327, “Novel series of TSAO-T derivatives. Synthesis and anti-HIV-1 activity of 4-, 5-, and 6-substituted pyrimidine analogues” (J Med Chem, 1994).
Values joined by “and” are separate entries in the source; they are usually repeats but may differ in a detail not shown here. Identical values can stand only once.

Columns and labels:
MT4 [1] = test: Concentration required for 50% of cell death on MT-4 cell lines; type: functional, Homo sapiens
Outline: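 Mock-infected MT-4 cells (5 × 10^5 cells/mL) in fresh culture medium, mixed in microtiter wells with dilutions of test compound. After 5 days, viable cells counted by trypan blue staining. CC50 taken as the compound concentration that reduces the number of mock-infected MT-4 cells by 50%.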

MT4 [2] = test: Selectivity index (ratio CC50/EC50) in MT-4 cells is measured; type: functional
Outline: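 Ratio of CC50 to EC50, both from MT-4 cultures read after 5 days by trypan blue viable-cell counts. CC50 is the concentration reducing mock-infected MT-4 cell number by 50%. EC50 comes from HIV-infected MT-4 cells (100 CCID50 per mL, 5 × 10^5 cells/mL).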

CCRF-CEM [3] = test: Effective concentration against HIV-2 induced cytopathicity in CEM cells; type: functional, cell-based; conditions: Homo sapiens
Outline: (§1)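 CEM cells at 5 × 10^5 cells/mL in fresh medium, infected with HIV-1 or HIV-2 at 100 CCID50 per mL of suspension, then mixed 1:1 with serial compound dilutions. Virus-induced syncytia were counted microscopically after 4 days. EC50 is the concentration reducing syncytium number by 50%.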

CCRF-CEM [4] = test: Effective concentration against HIV-1 induced cytopathicity in CEM cells; type: functional, cell-based; conditions: Homo sapiens; outline: as §1
[5] = tested on: Human immunodeficiency virus; test: Effective concentration against HIV-1 induced cytopathicity in MT-4 cells; type: functional, organism-based, MT4
Outline: (§2)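 MT-4 cells at 5 × 10^5 cells/mL, infected with HIV-1 or HIV-2 at 100 CCID50 per mL, then mixed 1:1 with serial compound dilutions. After 5 days, viable cells in infected and mock-infected cultures were counted by trypan blue exclusion. EC50 is the concentration giving a 50% reduction in virus-induced loss of viable cells.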

MT4 [6] = test: Effective concentration against HIV-2 induced cytopathicity in MT-4 cells; type: functional, cell-based; conditions: Homo sapiens; outline: as §2
[7] = Human immunodeficiency virus 1, MT4

Structure (SMILES)	CC50 (MT4 [1]) [µM]	Selectivity index (MT4 [2])	EC50 (CCRF-CEM [3]) [µM]	EC50 (CCRF-CEM [4]) [nM]	EC50 ([5]; mt4)	EC50 [5, 7] [nM]	EC50 (MT4 [6]) [µM]
CCc1cn([C@@H]2O[C@H](CO[Si](C)(C)C(C)(C)C)[C@@]3(OS(=O)(=O)C=C3N)[C@H]2O[Si](C)(C)C(C)(C)C)c(=O)[nH]c1=O	5.3	88					
CC(C)(C)[Si](C)(C)OC[C@H]1O[C@@H](n2ccc(=O)[nH]c2=O)[C@H](O[Si](C)(C)C(C)(C)C)C12OS(=O)(=O)C=C2N (some centres undefined)	14	74					
Cc1cn([C@@H]2O[C@H](CO[Si](C)(C)C(C)(C)C)C3(OS(=O)(=O)C=C3N)[C@H]2O[Si](C)(C)C(C)(C)C)c(=O)[nH]c1=O (some centres undefined)	13	217	> 7	44			
Cc1cn([C@@H]2O[C@H](CO[Si](C)(C)C(C)(C)C)[C@@]3(OS(=O)(=O)C=C3N)[C@H]2O[Si](C)(C)C(C)(C)C)c(=O)nc1N	30	250	> 13.5	50			
CC(C)(C)[Si](C)(C)OC[C@H]1O[C@@H](n2ccc(N)nc2=O)[C@H](O[Si](C)(C)C(C)(C)C)[C@]12OS(=O)(=O)C=C2N	> 350	460	> 350	1390			
CC(C)(C)[Si](C)(C)OC[C@H]1O[C@@H](n2cc(Br)c(=O)[nH]c2=O)[C@H](O[Si](C)(C)C(C)(C)C)[C@]12OS(=O)(=O)C=C2N	3.6	11			320 nM and > 2400 nM		
CNc1nc(=O)n([C@@H]2O[C@H](CO[Si](C)(C)C(C)(C)C)[C@@]3(OS(=O)(=O)C=C3N)[C@H]2O[Si](C)(C)C(C)(C)C)cc1C	26	217	> 33	110			
CC(C)(C)[Si](C)(C)OC[C@H]1O[C@@H]2[C@H](O[Si](C)(C)C(C)(C)C)[C@]13OS(=O)(=O)C=C3Nc1cc(=O)[nH]c(=O)n12	16	2.7			5900 nM and > 12000 nM		
CC(C)(C)[Si](C)(C)OC[C@H]1O[C@@H](n2cc(I)c(=O)[nH]c2=O)[C@H](O[Si](C)(C)C(C)(C)C)[C@]12OS(=O)(=O)C=C2N	12	133	> 5.7	30			
CC(C)(C)[Si](C)(C)OC[C@H]1O[C@@H](n2cc(C(F)(F)F)c(=O)[nH]c2=O)[C@H](O[Si](C)(C)C(C)(C)C)[C@]12OS(=O)(=O)C=C2N	14	17	> 6.2	770	820 nM and > 6200 nM		
Cc1cn([C@@H]2O[C@H](CO[Si](C)(C)C(C)(C)C)[C@@]3(OS(=O)(=O)C=C3N)[C@H]2O[Si](C)(C)C(C)(C)C)c(=O)nc1N(C)C	62	388				160	> 32
CC(C)(C)[Si](C)(C)OC[C@H]1O[C@@H](n2c(C#N)cc(=O)[nH]c2=O)[C@H](O[Si](C)(C)C(C)(C)C)[C@]12OS(=O)(=O)C=C2N	11	3	> 6.6	2100	3600 nM	3600	
COC(=N)c1cc(=O)[nH]c(=O)n1[C@@H]1O[C@H](CO[Si](C)(C)C(C)(C)C)[C@@]2(OS(=O)(=O)C=C2N)[C@H]1O[Si](C)(C)C(C)(C)C	11	4.1	> 6.3	1100	2700 nM and > 6300 nM		
CC(C)(C)[Si](C)(C)OC[C@H]1O[C@@H](n2cc(F)c(=O)[nH]c2=O)[C@H](O[Si](C)(C)C(C)(C)C)[C@]12OS(=O)(=O)C=C2N	5	10	> 6.7	340	500 nM and > 1300 nM		
CNc1ccn([C@@H]2O[C@H](CO[Si](C)(C)C(C)(C)C)[C@@]3(OS(=O)(=O)C=C3N)[C@H]2O[Si](C)(C)C(C)(C)C)c(=O)n1	12	18	> 6.8	3380	680 nM and > 6800 nM		
CN(C)c1ccn([C@@H]2O[C@H](CO[Si](C)(C)C(C)(C)C)[C@@]3(OS(=O)(=O)C=C3N)[C@H]2O[Si](C)(C)C(C)(C)C)c(=O)n1	> 166	252	> 166	750			
